# Screens from PubChem.
# ARFGAP1 inhibitor = inhibitors of rat ARFGAP1; Q62848; Arfgap1-stimulated ARF1 GTP hydrolysis, GDP FP detection; inhibition, % at 16.5 µM; 0.26% of 360,000 active; AID 651572;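 active = inhibition above a per-plate limit, mean inhibition of low control wells plus 3 SD, cut at about 25% in these data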;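 note: 0% = DMSO wells with enzyme and 100% = wells lacking Arfgap1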
#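 material = rat Arfgap1 catalytic domain, aa 1-136 | also added = human ARF1(Δ1-17)-GTP substrate | compound dosing = one concentration, 16.5 µM, DMSO 1.26% | times = GTP hydrolysis reaction 2 h at 25 °C | measured by = FP, GDP Alexa 633 tracer displaced from anti-GDP antibody, 620/688 nm | evaluation = percent inhibition of Arfgap1-stimulated GTP hydrolysis | replication = single well per compound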
# sPLA2-III inh = Blocks human group III sPLA2 activity. inhibition, % at 12.2 µM. AID 743126. QFRET BODIPY PC-A2 liposome hydrolysis, fluorescence. 0.56% of 370,000 active;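 active = inhibition above mean plus 3 SD of compounds lying within the high and low control bounds, cut at about 19% in these data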;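 note: 0% = median of test compound wells and 100% = no enzyme DMSO wells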
# PLCg1 inh = PLC-gamma1 (human) inhibition, primary screen | 0.84% of 370,000 active | P19174 | inhibition, % at 12.2 µM | purified PLC-gamma1, fluorogenic substrate, fluorescence; in the data active = inhibition above about 9.5%
# ASAP1 inh = inhibitors of human ASAP1 ArfGAP activity; ASAP1-stimulated ARF1 GTP hydrolysis, GDP FP detection; inhibition, % at 16.5 µM; 0.19% of 360,000 active; in the data active = inhibition above about 25%;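 note: 0% = vehicle with enzyme and substrate and 100% = no enzyme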
# PLCb3 inh = inhibitors of human phospholipase C beta3 | Purified PLC-beta3, fluorogenic substrate, fluorescence | Q01970 | inhibition, % at 12.2 µM | 0.18% of 370,000 active; in the data active = inhibition above about 11%;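 note: 0% = median of compound wells on plate and 100% = full blocker control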
# ASAP1 GAP conf = confirmation of human ASAP1 inhibitors. shares compounds with ASAP1 inh. ASAP1-stimulated Arf1 GTPase, GDP fluorescence polarization. AID 624431. inhibition, % at 16.5 µM. 37% of 620 active;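 active = mean inhibition over triplicates exceeds the hit threshold derived for the earlier primary screening run, cut at about 25% in these data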
# * = called active by the depositor; / = no result given. An excerpt weighted towards active compounds, which were near 1.9% of everything screened.
SMILES,ARFGAP1 inhibitor,sPLA2-III inh,PLCg1 inh,ASAP1 inh,PLCb3 inh,ASAP1 GAP conf
Cc1ccc(-c2cc(C(=O)N/N=C/c3c(C)nn(-c4ccccc4)c3C)[nH]n2)cc1,15,-3,2,26*,0,7
COc1ccc2oc(C(=O)OCC(=O)N3CCC(C)CC3)c(C)c2c1,15,0,-68,27*,-115,15
CCOC(=O)C1CCCN(C(=O)c2cc(-c3ccc(C)cc3)on2)C1 (stereo not given),1,-6,2,7,0,/
Cc1ccc(C(=O)N2CCCC2)cc1Br,6,11,4,26*,-1,0
CC(C)NC(=O)CCN1C(=O)c2ccccc2Sc2ncccc21,13,1,-1,-1,-3,/
Nc1[nH]c(C(=O)c2ccccc2)c(-c2ccc3ccccc3c2)c1C(=O)NCCc1ccc(Cl)cc1,/,17,-11,/,-17,/
CC(C)n1c(NCc2cc(Cl)ccc2O)nc2ccccc21,6,-4,-1,26*,-1,14
C[C@H]1[C@H](NC(=O)c2cccc(C(F)(F)F)c2)CC[C@@]23CCCN2C(=O)CCC[C@@H]13,/,-1,2,/,2,/
Cc1ccc(OCc2nnc(SCC(=O)c3ccc4ccccc4c3)n2-c2ccc(Cl)cc2)cc1,/,13,-5,/,-10,/
COc1ccc2cc(C(=O)Nc3ccc(Cl)cc3)sc(=O)c2c1OC,13,-1,3,56*,1,56*
CCC(=O)N1CCc2cc(Br)c(S(=O)(=O)N3CCC(C(=O)NCCCOC(C)C)CC3)cc21,/,1,-1,/,3,/
CC1=[N+](C)c2c(ccc3cccnc23)C1(C)C,70*,1,-74,51*,-120,32*
CN(C)C=Nc1ccc(Cn2cnc3nc4ccc(Cl)cc4cc3c2=O)cc1,/,3,-37,/,-42,/
COc1cnc(-c2ccccc2)nc1Oc1cccc(C)c1,15,0,3,25*,0,6
CC(C)C[C@@H](CNC(=O)OC(C)(C)C)NC(=O)c1nc[nH]c1C(=O)N[C@@H](CC(C)C)C(=O)CNC[C@H](CC(C)C)NC(=O)c1nc[nH]c1C(=O)N[C@@H](Cc1c[nH]c2ccccc12)C(=O)OC(C)(C)C,10,-28,-1,32*,-3,19
COC(=O)[C@@H](C)NC(=O)C(Cc1ccc2c(c1)OCO2)NC(C)=O (stereo not given in full),/,2,-3,/,-1,/
CC[C@@H](CCCc1ccc(F)cc1)CN(Cc1ccc(OC)cc1)S(=O)(=O)c1ccc(C)cc1,/,5,0,/,-4,/
Cc1cc(=O)oc2c(C)c(OCC(=O)NC3CC(C)(C)NC(C)(C)C3)ccc12,-1,0,-2,8,-10,/
COc1ccc(C(=O)NC(C)c2ccc(-n3ccnc3)cc2)cc1[N+](=O)[O-] (stereo not given),-4,1,2,25*,-2,12
COc1cc2sc(-c3ccc(S(C)(=O)=O)cc3)c(C#CCO)c2cc1OC,15,-27,-128,30*,-171,8
COCCNC(=S)N=Nc1c(O)[nH]c2ccc([N+](=O)[O-])cc12,2,6,-2,30*,-5,41*
CCCc1cc(=O)oc2c(C)c(OCC(=O)NC3CC(C)(C)NC(C)(C)C3)ccc12,-10,6,-2,27*,-17,4
O=C(NNS(=O)(=O)c1ccc(Cl)cc1)c1cc(-c2ccccc2)nc2ccccc12,5,-41,-1,28*,-3,15
CCN1C=C(Cc2cccs2)C2=C(C1)C(c1cccs1)C(C#N)=C(N)O2 (stereo not given),-4,-7,-28,25*,-29,7
COC(=O)[C@]1(CNC(=O)C(C)(C)C)CC(=O)N(Cc2ccc(Cl)cc2)[C@@H]1c1ccc(OC)cc1,/,-2,3,/,5,/
SMILES,ARFGAP1 inhibitor,sPLA2-III inh,PLCg1 inh,ASAP1 inh,PLCb3 inh,ASAP1 GAP conf
Cc1cc(C)c(C)c(S(=O)(=O)N2CCSCC2)c1C,-2,3,1,25*,-3,5
COC(=O)CSc1nnc(-c2ccc(NS(=O)(=O)c3c(C(C)C)cc(C(C)C)cc3C(C)C)cc2)o1,/,-52,-6,/,-11,/
COc1ccc(CN2C(=O)Cc3c2nc(N)c2c(N)nc(N4CCOCC4)c(C#N)c32)cc1,-4,-1,-86,28*,-136,8
C/C(=N\OC(=O)c1ccc(Cl)cc1)c1nccs1,11,4,4,2,1,/
COC(=O)[C@]12C[C@H](CC(=O)NCc3cccs3)C(=O)N(Cc3ccco3)C1=C[C@H](C(C)C)O[C@@H]2C1CC1,/,-2,0,/,-4,/
COc1cccc2sc(NN)nc12,6,12,-50,-4,-81,/
O=C(Nc1ccc(Br)cc1)c1cc(-c2ccncc2)nc2ccccc12,17,0,-4,29*,-13,16
Cc1cccc(Cn2cc(COC(=O)Nc3ccc(F)cc3)nn2)c1,/,-9,2,/,-2,/
CNc1ccc(/C=C(\CCC(=O)O)c2nc3ccccc3s2)cc1[N+](=O)[O-],2,-23,0,30*,-1,52*
Nc1n[nH]c(N)c1N=Nc1ccc(Cl)cc1Cl,6,8,4,29*,2,16
O=C(NCC1CCCO1)C(=O)NCC(c1ccco1)N1CCN(c2ccccc2)CC1 (stereo not given),5,18,0,6,1,/
O=c1c2ccccc2nc(/C=C/c2cc(Br)ccc2O)n1CCO,4,-14,-65,27*,-76,9
Cc1cccc2nc(-c3cccc(NC(=O)Cc4ccccc4)c3)cn12,7,-9,-1,-6,-1,/
O=S(=O)(c1ccc(CN2CCOCCOCCN(Cc3ccc(S(=O)(=O)C(F)(F)F)cc3)CCOCC2)cc1)C(F)(F)F,/,-5,-1,/,-5,/
CC1(c2ccccc2)NC(=O)N(CCN2C(=O)c3ccccc3C2=O)C1=O (stereo not given),12,9,3,25*,-4,6
O=C(NN=Cc1ccc(O)cc1)c1cc(-c2ccc(Cl)cc2)n[nH]1,/,-4,-12,/,-20,/
O=C(c1ccc2ncsc2c1)N1CCN(c2ccccc2Cl)CC1,-2,-2,-2,-6,-9,/
COc1cc(NC(=O)c2ccccc2)c(C)cc1NC(=O)CSc1nnc(-c2ccccc2F)n1-c1ccc(C)cc1,/,-18,-3,/,-5,/
COc1ccc(Cc2n[nH]c(=S)o2)cc1,1,6,3,-12,-5,/
